Measured values gathered from unrelated publications.
Compare with care: the assays were run in different laboratories. ≈ marks a conversion by molar mass, not a printed value.
Organism: Pseudomonas aeruginosa

Structure (SMILES) | assay | system | conditions | quantity | result
COc1cc(C=CC(=O)CC(c2ccc([N+](=O)[O-])cc2)n2ccnc2)ccc1O (centres unmarked) | microbial growth, disc diffusion | ATCC27853 | 250 µg/mL | inhibition zone | 6 mm
O=C(Sc1cccccc1=O)c1ccccc1C(F)(F)F | microbial growth, broth dilution | ATCC27853 | – | MIC80 | > 71.4 µM
Cc1cc(N)c2ccccc2[n+]1CCCCCCCCCC[n+]1c(C)cc(N)c2ccccc21 | microbial growth, disc diffusion | – | 50 µg/disc | inhibition zone | 0 mm
CC1(C)SC2C(NC(=O)C(NC(=O)C3=C(O)C4(CC4)NC3=O)c3ccccc3)C(=O)N2C1C(=O)O (centres unmarked) | microbial growth, well diffusion | PAO1 | 200 µM | inhibition zone | 12 mm
COc1cc(C=Cc2cc(-c3ccc(N(C)C)cc3)nc(O)n2)ccc1O | microbial growth, disc diffusion | ATCC27853 | 500 µg/mL | inhibition zone | 7.67 mm
COc1c(C)c(OS(=O)(=O)c2ccc3ccccc3c2)c(C)c(OS(=O)(=O)c2ccc3ccccc3c2)c1C(=O)/C=C/c1ccccc1 | microbial growth, well diffusion | ATCC27853 | 5 µg/mL | inhibition zone | 14 mm
CCCCCCCCCCCCCC(O)CC(O)CO (centres unmarked) | microbial growth, broth dilution | ATCC27853 | – | IC50 | > 200 µg/mL
CC1(C)S[C@@H]2[C@H](NC(=O)C(C(=O)O)c3ccccc3)C(=O)N2[C@H]1C(=O)O (some centres unmarked) | microbial growth, well diffusion | PAO1 | 200 µM | inhibition zone | 9.3 mm
C[C@H]1NCc2cc(-c3ccc4c(=O)c(C(=O)O)cn(C5CC5)c4c3OC(F)F)ccc21 | microbial growth, broth dilution | – | clinical isolate | MIC50 | 2 µg/mL (≈ 4.69 µM)
CC(C)c1ccc(O)c(=O)cc1 | microbial growth, broth dilution | ATCC27853 | – | MIC80 | > 71.4 µM
COc1c(C)c(OC)c2c(c1C)OC(c1ccccc1)CC2=O (centres unmarked) | microbial killing, broth dilution | ATCC27853 | – | MBC | > 5000 µg/mL
C=CCCCCCCCCCCCC(O)CC(O)CO (centres unmarked) | microbial growth, broth dilution | ATCC27853 | – | IC50 | > 200 µg/mL
COc1c(C)c(OCc2ccccc2)c(C)c(O)c1C(=O)/C=C/c1ccccc1 | microbial killing, broth dilution | ATCC27853 | – | MBC | > 5000 µg/mL
O=c1cccccc1Sc1cccccc1=O | microbial growth, broth dilution | ATCC27853 | – | MIC80 | > 71.4 µM
CC1(C)S[C@@H]2[C@H](NC(=O)[C@H](N)c3ccccc3)C(=O)N2[C@H]1C(=O)O | microbial growth, well diffusion | PAO1 | 200 µM | inhibition zone | 8 mm
COc1c(C)c(O)c(C)c(O)c1C(=O)/C=C/c1ccccc1 | microbial killing, broth dilution | ATCC27853 | – | MBC | > 5000 µg/mL
O=C(O)c1cn(C2CC2)c2cc(N3CCNCC3)c(F)cc2c1=O | microbial growth, disc diffusion | – | 100 µg/mL, 24 h | inhibition zone | 16 mm
CN[C@H](CC(C)C)C(=O)N[C@H]1C(=O)N[C@@H](CC(N)=O)C(=O)N[C@H]2C(=O)N[C@H]3C(=O)N[C@H](C(=O)N[C@H](C(=O)O)c4cc(O)cc(O)c4-c4cc3ccc4O)[C@H](O)c3ccc(c(Cl)c3)Oc3cc2cc(c3O[C@@H]2O[C@H](CO)[C@@H](O)[C@H](O)[C@H]2O[C@H]2C[C@](C)(N)[C@H](O)[C@H](C)O2)Oc2ccc(cc2Cl)[C@H]1O | microbial killing, broth dilution | ATCC9027 | – | MBC | > 128 µM
CC1(C)S[C@@H]2[C@H](NC(=O)[C@H](N)c3ccc(O)cc3)C(=O)N2[C@H]1C(=O)O | microbial growth, disc diffusion | ATCC27853 | 250 µg/mL | inhibition zone | 9.38 mm
CCCC(=O)Oc1c(C)c(O)c(C(=O)/C=C/c2ccccc2)c(OC)c1C | microbial killing, broth dilution | ATCC27853 | – | MBC | > 5000 µg/mL
COc1cc(C=CC(=O)CC(c2ccc(N(C)C)cc2)n2ccnc2)ccc1O (centres unmarked) | microbial growth, disc diffusion | ATCC27853 | 500 µg/mL | inhibition zone | 23.3 mm
COc1c(C)c(OC(=O)c2ccc(C)cc2)c(C)c(O)c1C(=O)/C=C/c1ccccc1 | microbial killing, broth dilution | ATCC27853 | – | MBC | > 5000 µg/mL
COc1cc(C=Cc2cc(-c3ccccc3)nc(O)n2)ccc1O | microbial growth, disc diffusion | ATCC27853 | 250 µg/mL | inhibition zone | 6 mm
O=C(Sc1cccccc1=O)c1ccccc1 | microbial growth, broth dilution | ATCC27853 | – | MIC80 | > 71.4 µM
CCN1CCN(C(=O)N[C@@H](C(=O)N[C@@H]2C(=O)N3[C@@H]2SC(C)(C)[C@@H]3C(=O)O)c2ccccc2)C(=O)C1=O | microbial growth, well diffusion | PAO1 | 200 µM | inhibition zone | 19 mm
CCCCCC(=O)Oc1c(C)c(O)c(C(=O)/C=C/c2ccccc2)c(OC)c1C | microbial killing, broth dilution | ATCC27853 | – | MBC | > 5000 µg/mL
CC(C)c1cccc(=O)c(O)c1 | microbial growth, broth dilution | ATCC27853 | – | MIC80 | > 71.4 µM
COc1c(C)c(OC(C)=O)c(C)c(OC(C)=O)c1C(=O)/C=C/c1ccccc1 | microbial killing, broth dilution | ATCC27853 | – | MBC | > 5000 µg/mL
O=c1[nH]cc(F)c(=O)[nH]1 | microbial killing, broth dilution | – | 48 h | MBC | 8 µg/mL
